Test results published in the RNAGym collection of RNA variant scans (doi:10.1126/science.aae0568).
Fewer inactive variants are shown than the library holds.

B1: tRNA (parent)
chain: GUUCCGUUGGCGUAAUGGUAACGCGUCUCCCUCCUAAGGAGAAGACUGCGGGUUCGAGUCCCGUACGGAACG

Variants of: B1
Experiment: yeast fitness relative to wild type (ratio to wild type); higher = fitter; tRNA-Arg(CCU), competitive growth, 37 C, YPD
Procedure, shortened: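 For this measurement, the tRNA-Arg(CCU) gene was varied by chemical synthesis at a 3% per-site mutation rate across 69 sites, and each variant was placed at the native genomic locus in Saccharomyces cerevisiae. The pooled strains went through a 24-hour competition in YPD at 37°C in six parallel replicates, with amplicons from start and end populations read by 100-nucleotide paired-end sequencing. Darwinian fitness relative to wild type followed from the change in each genotype's frequency. Genotypes needed ≥ 100 starting reads, and estimates < 0.5 were set to 0.5.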

Variant	yeast fitness
GUUCCGUUGGGGUAAUGGUAACGCGAAUGCCUCCUAAGGAGAAGAAUGCAGGUUCGAGGCCCGUACGGAACG [C11G U26A C27A C29G C46A G50A U59G]	0.73
GUUCCGUUGGGGUAAAGGUAACGUGUCUCCCUCCUAAGGAGAAGACUGCCGGUUCGAGUCCCGUAUGGAACG [C11G U16A C24U G50C C66U]	≤ 0.5
GUUCCGUUGGGGUAAUGGUAACGCGUCUCCCUCCUAAGGAGAAGACAGCGGGUUCGAGUCCCGUACGGAACG [C11G U47A]	0.686
GUUCCGUUGGGGUAAUGGUAACGCGUCUCCCUCCUAAGGAGAAGACCGCGGGUUCGAGUCCCGUACGGAACG [C11G U47C]	0.687
GUUCCGUUGGGGUAAUGGUAACGCGUCUCCCUCCUAAGGAGAAGACGGCGGGUUCGAGUCCCGUACGGAACG [C11G U47G]	≤ 0.5
GUUCCGUUGGUGUCAUGGUAACGCGUGUCCUUCCUAAGGAGAAGACUGGGGGUUCGACUCCCGUACGGAACG [C11U A14C C27G C31U C49G G58C]	≤ 0.5
GUUCCGUUGGGGUAAAGGUAACGCGUCUCCCUCCUAAGGAGAAGACUGCGGGUUCGAGUCCCGUGCGGAACG [C11G U16A A65G]	0.567
GUUCCGUUGGGGUAAUGGUAACGCGUCUCCCUCCUAAGGAGAAGACUGCGGGAUUCAGUCCCGUACGGAACG [C11G U53A C55U G56C]	≤ 0.5
GUUCCGUUGGGGUAAUGGUAACGCGUCACCCUCCUAAGGAGAAGACUGCGGGUUCGAGUCCCGUACGGAACG [C11G U28A]	≤ 0.5
GUUCCGUUGGGGUAAUGGUAACGCGUCUCCCCCCUAAGGAGAAGACUGCGGGUUCGAGUGCCGUACGGAACG [C11G U32C C60G]	≤ 0.5
GUUCCGUUGGGGUAAAGGUGACGCGUCUCACUCCUAAGGAGAAGACUGCGGGUUCGAGUCCCGUACGGAACG [C11G U16A A20G C30A]	≤ 0.5
GUUCCGUUGGGGUAAUGGUAACGCGUCUCCCGCCUAAGGAGAAGGCUGUGGGUUCGAGUCCCGUACGGAUCG [C11G U32G A45G C49U A70U]	≤ 0.5
GUUCCGUUGGGGUAAAGGUAACGCGUCUCCCUCCUAAGGAGAAGACUGCGGGUUCGAGUCCCGUACGGAUCG [C11G U16A A70U]	0.553
GUUCCGUUGGGGUAAUGGUAACGCGUCUCCCGCCUAAGGAGAAGACUGCGGGUUCGAGUCCCGUACGGCUCG [C11G U32G A69C A70U]	≤ 0.5
GUUCCGUUGGGGUAAUGGUAACGCGUCACCCUCCUAAGGAGAAGACUGCGGGUUCGAGUCCCGUACGGAUCG [C11G U28A A70U]	≤ 0.5
GUUCCGUUGGGGUAAAGGUAUCCCGUCUCCCUCCUAAGGAGAAGACUGCGGGUUCGAGUCCCGUACGGAACG [C11G U16A A21U G23C]	0.665
GUUCCGUUGGGGUAAUGGUAACGCGUCACCCUCCUAAGAAGAAGACUACGGGUUCGACUCCCGUACGGAACG [C11G U28A G39A G48A G58C]	0.543
GUUCCGUUGGGGUAAUGGUAACGCGCCUCCAUCCUAAGGAGAUGACUGCGGGUUCGAGUCACGUACGGAACG [C11G U26C C31A A43U C61A]	≤ 0.5
GUUCCGUUGGGGUAAUGGUAACGCGCCUCCCUCCUAAGGAGAAGACUGGGGGUUCGAGUCCCGUACGGAACG [C11G U26C C49G]	≤ 0.5

Variant	yeast fitness
GUUCCGUUGGUGUCGUGGUAACGCGACUCCCUCAUAAGGAGAAGAGUGCGGGUUCGAGUCCCGUACGGAACG [C11U A14C A15G U26A C34A C46G]	0.637
GUUCCGUUGGGGUAAAGGUAACGCGUCUCCCUCCUAAGGAGAAGACCGCGGGUUCGAGUCCCGUACGGAACG [C11G U16A U47C]	0.655
GUUCCGUUGGGGUAAGGGUAACGCGUCUCCCUCCUAAGGAGAAGACUGCGGGUUAGAGUCCCGUACGGAACG [C11G U16G C55A]	≤ 0.5
GUUCCGUUGGGGUAAUGGUAACGCGUCCCCCUCCUGAGGAGACGACUGCGGGUUCGAGUCCCGUACGGAACG [C11G U28C A36G A43C]	≤ 0.5
GUUCCGUUGGGGUAAUGGUAACGCGUCUCCCACCUGAGGAGAAGAUUGCGGGUUCGAGUCCCGUACGGAACG [C11G U32A A36G C46U]	0.592
GUUCCGUUGGGGUAAAGGUAACGCGUCUCCCUCCUAAGGAGGAGACUGCGGGUUCGUGUCCCGUACGGAACG [C11G U16A A42G A57U]	≤ 0.5
GUUCCGUUGGGGUAAUGGUAACGCGUCUCCCACCUAAGGAGAAGACUGCGGGUUCGAGUCCCGUACGGAACG [C11G U32A]	≤ 0.5
GUUCCGUUGGGGUAAAGGUAACGCGUCUCCAUCCUAAGGAGGAGACUGCGGGUUCGAGUCCCGUACGGAACG [C11G U16A C31A A42G]	0.573
GUUCCGUUGGGGUAAUGGUAACGCGUCUCCCUCCUAAGGAGAAGACUGCGGGUACGAGUCCCGUACGGAACG [C11G U54A]	≤ 0.5
GUUCCGUUGGGGUAAAGGUAACGCGUCUUCCUCCUAAGGAGAAGACUGCGGGUUCGAGUCCCGUAAGGAACG [C11G U16A C29U C66A]	≤ 0.5
GUUCCGUUGGGGUAAUGGCAACGCGUCUCCCUCCUAAGGAGAAGACUGCGGGUUCGACUCCCGUACGGAACG [C11G U19C G58C]	≤ 0.5
GUUCCGUUGGGGUAAAGGUAACGCGUCUCCCUCCUAAGGAGAAGACUGCGGGUUCGAGUCCCGUACGGAACG [C11G U16A]	0.666
GUUCCGUUGGGGUAAUGGUAACGCGUCUCCCCCCUAAGGAGAAGACUACGGGUUCGAGUGCCGUACGGAACG [C11G U32C G48A C60G]	≤ 0.5
GUUCCGUUGGGGUAAAGGUAAUGCGUCACCAUCCUAAGGAGCAGUCUGCGAGUUCGAGUCCCGAACGGAACG [C11G U16A C22U U28A C31A A42C A45U G51A U64A]	≤ 0.5
GUUCCGUUGGGGUAAUGGUAACGCGUCACCCUCCUAAGAAGAAGACUACGGGUUCGAGUCGCGUAGGGAACG [C11G U28A G39A G48A C61G C66G]	0.561
GUUCCGUUGGGGUAAUGGAAACGCAUCUCCCUCCUAAGGAGAAGACUGUGGGUUCGAGUCCCGUACGGAACG [C11G U19A G25A C49U]	≤ 0.5
GUUCCGUUGGGGUAAUGGUAACGCGACUCCCUCCAAAGGAGAAGACUGCGGGUUCGAGUCCCGUACGGAACG [C11G U26A U35A]	≤ 0.5
GUUCCGUUGGGGUAAUGGUAACGCGUCACCCUCCUAAGAAGAAGACUACGGGUUCGAGUCCCGUACCGAACG [C11G U28A G39A G48A G67C]	≤ 0.5
GUUCCGUUGGGGUAAAGGUAAUGCGUCUCCCUCCUAAGGAGAAGACUGCGCGUUCGAGUUCCGUACAGAACG [C11G U16A C22U G51C C60U G67A]	≤ 0.5
